ChEMBL document CHEMBL4270555, “Synthesis and biological evaluation of magnolol derivatives as melatonergic receptor agonists with potential use in depression” (Eur J Med Chem, 2018)
Calls of active or inactive are those of the source. The calls are words filed in the database; no cut-off is given here.

Columns and labels:
Mus musculus [1] = experiment: Increase in norepinephrine level in Kunming mouse frontal cortex at 40 mg/kg, po treated for 7 days by HPLC-ECD analysis; format: functional, organism-based
Method in brief: (§1)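 Male Kunming mice (18–20 g) given vehicle or 40 mg/kg for 7 days, then killed by cervical dislocation. Frontal cortex, hippocampus, striatum, hypothalamus and thalamus dissected on ice, homogenized in ice-cold 0.2 M perchloric acid with 0.1 mM EDTA, centrifuged 15,000 rpm, 20 min, 4 °C. Supernatant analysed by HPLC-ECD at +0.50 V; phosphate/octanesulfonate mobile phase pH 3.0 with 12% methanol. Levels in ng/g, mean ± SEM.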

Mus musculus [2] = experiment: Toxicity in Kunming mouse assessed as effect in spontaneous locomotor activity by measuring total distance travelled at 10 to 40 mg/kg, po by open field test; format: organism-based; conditions: in vivo
Method in brief: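 Male Kunming mice, 18–20 g, group-housed at 22 ± 2 °C on 12 h light/dark, given oral doses of 10, 20 or 40 mg/kg before behavioural testing. Each animal placed in the centre of a black open-field box (24 × 24 × 40 cm) for 30 s adaptation, then explored freely for 6 min. Line crossings and distance recorded. Mean ± SEM, n = 10.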

Mus musculus [3] = experiment: Antidepressant activity in Kunming mouse assessed as decrease in immobility duration at 40 mg/kg, po by forced swim test relative to control; format: functional; parameters: scale not given: the % may be the effect or the level left
Method in brief: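 Male Kunming mice (18–20 g) given 10, 20 or 40 mg/kg orally; fluoxetine and agomelatine 20 mg/kg as references. Each mouse swam 6 min in a cylinder (25 × 15 cm) holding 10 cm of water at 25 ± 1 °C. Immobility over the last 4 min was scored by video tracking; n = 10, mean ± SEM versus vehicle.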

Mus musculus [4] = experiment: Increase in norepinephrine level in Kunming mouse striatum at 40 mg/kg, po treated for 7 days by HPLC-ECD analysis; format: functional, organism-based; method in brief: as §1
Mus musculus [5] = experiment: Increase in ratio of 5-hydroxyindole-3-acetic acid to 5-hydroxytryptamine level in Kunming mouse hypothalamus at 40 mg/kg, po treated for 7 days by HPLC-ECD analysis; format: functional, organism-based; method in brief: as §1
Mus musculus [6] = experiment: Increase in 4-hydroxy-3-methoxyphenylacetic acid level in Kunming mouse thalamus at 40 mg/kg, po treated for 7 days by HPLC-ECD analysis; format: functional, organism-based; method in brief: as §1
Mus musculus [7] = experiment: Increase in ratio of 3,4-dihydroxyphenylacetic acid and 4-hydroxy-3-methoxyphenylacetic acid to dopamine level in Kunming mouse frontal cortex at 40 mg/kg, po treated for 7 days by HPLC-ECD analysis; format: functional, organism-based; method in brief: as §1
Mus musculus [8] = experiment: Increase in ratio of 3,4-dihydroxyphenylacetic acid and 4-hydroxy-3-methoxyphenylacetic acid to dopamine level in Kunming mouse thalamus at 40 mg/kg, po treated for 7 days by HPLC-ECD analysis; format: functional, organism-based; method in brief: as §1
Rattus norvegicus = experiment: Toxicity in Sprague-Dawley rat assessed as irritation at 2000 mg/kg, po measured over 4 hrs; format: organism-based; conditions: in vivo
Method in brief: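 Acute oral toxicity run per OECD 425 in adult SD rats (180–220 g). Six animals per group: vehicle control (0.5% CMC-Na, oral), male rats and female rats each dosed orally at 2000 mg/kg. Animals were watched continuously for the first 4 h for behavior, breathing, cutaneous signs (irritation, ulceration, caustic injury, skin rashes), sensory nervous and gastrointestinal effects. Later checks were hourly for 24 h, then every 6 h for 48 h.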

[9] = Drug metabolism in Sprague-Dawley rat urine assessed as (2S,3S,4S,5R,6S)-3,4,5-trihydroxy-6-(5-(1-hydroxyallyl)-5'-(1-hydroxypropyl)-2'-((2S,3R,4S,5S,6R)-3,4,5-trihydroxy-6-(hydroxymethyl)tetrahydro-2H-pyran-2-yloxy)biphenyl-2-yloxy)tetrahydro-2H-pyran-2-carboxylic acid formation at 100 mg/kg, po by UPLC-IT-TOF-MS analysis; format: ADME, organism-based; conditions: in vivo
Method in brief: (§2)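 Male/unspecified SD rats (n = 6) housed individually in metabolic cages, dosed orally at 100.0 mg/kg; controls given 0.5% CMC-Na orally. Plasma, urine and faeces collected. LC-IT-TOF-MS on C18 column at 30 °C, formic acid (0.05%) water/acetonitrile gradient 5–100% B over 18 min, 0.2 mL/min; positive and negative ion modes with automatic MS/MS.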

[10] = Drug metabolism in Sprague-Dawley rat urine assessed as 5'-(1-hydroxyallyl)-5-(1-hydroxypropyl)-2'-((2S,3R,4S,5S,6R)-3,4,5-trihydroxy-6-(hydroxymethyl)tetrahydro-2H-pyran-2-yloxy)biphenyl-2-yl hydrogen sulfate formation at 100 mg/kg, po by UPLC-IT-TOF-MS analysis; format: ADME, organism-based; conditions: in vivo; method in brief: as §2
[11] = Drug metabolism in Sprague-Dawley rat plasma assessed as 5'-acryloyl-2'-hydroxy-5-propionylbiphenyl-2-yl hydrogen sulfate formation at 100 mg/kg, po by UPLC-IT-TOF-MS analysis; format: ADME, organism-based; conditions: in vivo; method in brief: as §2
[12] = Drug metabolism in Sprague-Dawley rat feces assessed as 5'-acryloyl-2'-hydroxy-5-propionylbiphenyl-2-yl hydrogen sulfate formation at 100 mg/kg, po by UPLC-IT-TOF-MS analysis; format: ADME, organism-based; conditions: in vivo
Method in brief: (§3)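 Rats (n = 6) housed in metabolic cages received 100.0 mg/kg orally; controls received 0.5% CMC-Na. Plasma, urine and faeces were collected and analyzed by LC-IT-TOF-MS on a C18 column at 30 °C. Gradient 5–100% acetonitrile with 0.05% formic acid over 18 min at 0.2 mL/min; positive and negative ion MS/MS.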

[13] = Drug metabolism in Sprague-Dawley rat feces assessed as (2S,3R,4S,5S,6R)-2-(5'-allyl-2'-hydroxy-5-(1-hydroxyallyl)biphenyl-2-yloxy)-6-(hydroxymethyl)tetrahydro-2H-pyran-3,4,5-triol formation at 100 mg/kg, po by UPLC-IT-TOF-MS analysis; format: ADME, organism-based; conditions: in vivo; method in brief: as §3
[14] = Drug metabolism in Sprague-Dawley rat feces assessed as (2S,3S,4S,5R,6S)-6-(5-acryloyl-2'-hydroxy-5'-(1-hydroxyallyl)biphenyl-2-yloxy)-3,4,5-trihydroxytetrahydro-2H-pyran-2-carboxylic acid formation at 100 mg/kg, po by UPLC-IT-TOF-MS analysis; format: ADME, organism-based; conditions: in vivo; method in brief: as §3
[15] = Drug metabolism in Sprague-Dawley rat urine assessed as 1-(5'-allyl-2'-hydroxy-6-((2S,3R,4S,5S,6R)-3,4,5-trihydroxy-6-(hydroxymethyl)tetrahydro-2H-pyran-2-yloxy)biphenyl-3-yl)prop-2-en-1-one formation at 100 mg/kg, po by UPLC-IT-TOF-MS analysis; format: ADME, organism-based; conditions: in vivo; method in brief: as §2
[16] = Drug metabolism in Sprague-Dawley rat urine assessed as (2R,2'R,3S,3'S,4S,4'S,5R,5'R,6S,6'S)-6,6'-(5,5'-diallylbiphenyl-2,2'-diyl)bis(oxy)bis(2-(hydroxymethyl)tetrahydro-2H-pyran-3,4,5-triol) formation at 100 mg/kg, po by UPLC-IT-TOF-MS analysis; format: ADME, organism-based; conditions: in vivo; method in brief: as §2
[17] = Drug metabolism in Sprague-Dawley rat feces assessed as 1-(2'-hydroxy-5'-(1-hydroxyallyl)-6-((2S,3R,4S,5S,6R)-3,4,5-trihydroxy-6-(hydroxymethyl)tetrahydro-2H-pyran-2-yloxy)biphenyl-3-yl)prop-2-en-1-one formation at 100 mg/kg, po by UPLC-IT-TOF-MS analysis; format: ADME, organism-based; conditions: in vivo; method in brief: as §3
[18] = Drug metabolism in Sprague-Dawley rat feces assessed as 5,5'-bis(1-hydroxyallyl)biphenyl-2,2'-diol formation at 100 mg/kg, po by UPLC-IT-TOF-MS analysis; format: ADME, organism-based; conditions: in vivo; method in brief: as §3
[19] = Drug level in Sprague-Dawley rat feces at 100 mg/kg, po by UPLC-IT-TOF-MS analysis; format: ADME, organism-based; conditions: in vivo; method in brief: as §3
[20] = Drug metabolism in Sprague-Dawley rat feces assessed as 5,5'-diallyl-2'-hydroxybiphenyl-2-yl hydrogen sulfate formation at 100 mg/kg, po by UPLC-IT-TOF-MS analysis; format: ADME, organism-based; conditions: in vivo; method in brief: as §3

SMILES: C=CCc1ccc(O)c(-c2cc(CC=C)ccc2O[C@@H]2O[C@H](CO)[C@@H](O)[C@H](O)[C@H]2O)c1
- Activity (Mus musculus [1]): Active
- Activity (Mus musculus [2]): Non-Toxic
- Activity (Mus musculus [3]): 37.66%
- Activity (Mus musculus [4]): Active
- Activity (Mus musculus [5]): Active
- Activity (Mus musculus [6]): Active
- Activity (Mus musculus [7]): Active
- Activity (Mus musculus [8]): Active
- Activity (Rattus norvegicus): Non-Toxic
- Drug metabolism [9]: Metabolite_Detected
- Drug metabolism [10]: Metabolite_Detected
- Drug metabolism [11]: Metabolite_Notdetected
- Drug metabolism [12]: Metabolite_Notdetected
- Drug metabolism [13]: Metabolite_Notdetected
- Drug metabolism [14]: Metabolite_Notdetected
- Drug metabolism [15]: Metabolite_Detected
- Drug metabolism [16]: Metabolite_Detected
- Drug metabolism [17]: Metabolite_Notdetected
- Drug metabolism [18]: Metabolite_Detected
- Drug uptake [19]: Not Active
- Drug metabolism [20]: Metabolite_Detected
